# Assay results as given in ChEMBL document CHEMBL3217692, “Synthesis and cytotoxicity evaluation of novel pyrido[3,4-d]pyrimidine derivatives as potential anticancer agents” (2012).
# Experiments:
# Type in all cases: functional
# [1] = Cytotoxicity against human UO31 cells assessed as cell growth at 10 uM after 48 hrs by sulforhodamine B assay relative to control; conditions: UO-31, 48 h, read-out: Activity
# Outline: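 NCI-60 single-dose screen. Cells were grown in RPMI 1640 with 5% FBS and 2 mM L-glutamine, seeded at 5000–40 000 cells/well according to doubling time, and pre-incubated 24 h at 37 °C, 5% CO2. Time-zero plates were TCA-fixed at dosing. Compound in DMSO was given at 10 μM for 48 h. Cells were then fixed in cold TCA, stained with 0.4% SRB, solubilised in 10 mM Tris base and read at 515 nm. Growth % was calculated from time-zero, control and treated absorbances.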
# [2] = system: MCF7; assay: Cytotoxicity against human MCF7 cells assessed as cell growth at 10 uM after 48 hrs by sulforhodamine B assay relative to control; conditions: MCF7, 48 h, read-out: Activity
# Outline: (§1)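 Adherent cells were grown in RPMI 1640 with 5% FBS and 2 mM L-glutamine, seeded at 5000–40 000 cells/well by doubling time, and held 24 h at 37 °C, 5% CO2 before drug. Time-zero plates were TCA-fixed. Compound in DMSO, single dose 10 μM, 48 h. Cells were fixed with cold TCA (final 10%, 60 min, 4 °C) and stained with 0.4% SRB. Bound dye was dissolved in 10 mM Tris base and read at 515 nm. Percent growth was derived from time-zero, control and treated absorbances.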
# [3] = system: MDA-MB-468; assay: Cytotoxicity against human MDA-MB-468 cells assessed as cell growth at 10 uM after 48 hrs by sulforhodamine B assay relative to control; conditions: MDA-MB-468, 48 h, read-out: Activity; outline: as §1
SMILES,growth at 10 µM [1],growth at 10 µM [2],growth at 10 µM [3]
COc1nccc2c(Nc3ccccc3)nc(N)nc12,88.3%,78.5%,56.5%
COc1nccc2c(Nc3ccc(Cl)cc3)nc(N)nc12,42.9%,62.2%,60%
COc1ccc(Nc2nc(N)nc3c(OC)nccc23)cc1,57.7%,73%,76.3%
COc1nccc2c(Sc3ccccc3)nc(N)nc12,75.3%,91.9%,112%
COc1nccc2c(-c3ccccc3)nc(N)nc12,93.8%,96.5%,98.2%
COc1ccc(-c2nc(N)nc3c(OC)nccc23)cc1,108%,86.3%,97.9%
COc1nccc2c(-c3ccc(Cl)cc3)nc(N)nc12,86.2%,75.3%,90.3%
Nc1nc(Nc2ccccc2)c2ccnc(O)c2n1,73.7%,80.8%,126%
Nc1nc(Nc2ccc(Cl)cc2)c2ccnc(O)c2n1,54.5%,81%,135%
COc1ccc(Nc2nc(N)nc3c(O)nccc23)cc1,64.6%,79.7%,118%
Nc1nc(Sc2ccccc2)c2ccnc(O)c2n1,86.8%,91.6%,120%
Nc1nc(-c2ccccc2)c2ccnc(O)c2n1,91.9%,111%,101%
COc1ccc(-c2nc(N)nc3c(O)nccc23)cc1,94.6%,95.7%,110%
Nc1nc(-c2ccc(Cl)cc2)c2ccnc(O)c2n1,96.9%,94.1%,108%
Nc1nc(-c2cccc(F)c2)c2ccnc(O)c2n1,117%,83.3%,107%
